Measurements from ChEMBL document CHEMBL1159121, “Synthesis, in vitro structure-activity relationship, and in vivo studies of 2-arylthiazolidine-4-carboxylic acid amides as anticancer agents” (Bioorg Med Chem, 2010).
pIC50: −log10 of the molar value.

How the values were obtained:
[1] = system: M14; assay: Growth inhibition of human M14 cells; assay type: functional
[2] = system: HOP-62; assay: Growth inhibition of human HOP62 cells; assay type: functional
[3] = Antiproliferative activity against human WM164 cells after 48 hrs by SRB assay; assay type: functional, cell-based; details: WM164, 48 h
How it was run: (§1)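 Melanoma lines and control fibroblasts grown at 37 °C, 5% CO2, then exposed to a wide concentration range for 48 h in round-bottom 96-well plates. Fixed with 10% TCA, stained with SRB, protein read at 560 nm. IC50 (50% growth inhibition versus untreated) obtained by nonlinear regression.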

[4] = system: MDA-MB-435; assay: Growth inhibition of human MDA-MB-435 cells; assay type: functional
[5] = Cytotoxicity against human fibroblasts after 48 hrs by SRB assay; assay type: cell-based; details: Fibroblast; how it was run: as §1
[6] = system: A498; assay: Growth inhibition of human A498 cells; assay type: functional
[7] = system: DU-145; assay: Growth inhibition of human DU145 cells; assay type: functional
[8] = system: TK-10; assay: Growth inhibition of human TK10 cells; assay type: functional
[9] = Antiproliferative activity against mouse B16-F1 cells after 48 hrs by SRB assay; assay type: functional, cell-based; details: B16-F1, 48 h; how it was run: as §1
[10] = system: SNB-19; assay: Growth inhibition of human SNB19 cells; assay type: functional
[11] = system: MOLT-4; assay: Growth inhibition of human MOLT4 cells; assay type: functional
[12] = system: NCI-H522; assay: Growth inhibition of human NCI-H522 cells; assay type: functional
[13] = system: IGROV-1; assay: Growth inhibition of human IGROV1 cells; assay type: functional
[14] = system: SF-295; assay: Growth inhibition of human SF295 cells; assay type: functional
[15] = system: SK-OV-3; assay: Growth inhibition of human SKOV3 cells; assay type: functional
[16] = system: OVCAR-4; assay: Growth inhibition of human OVCAR4 cells; assay type: functional
[17] = system: RH7777; assay: Cytotoxicity against rat RH7777 cells after 96 hrs by SRB assay; assay type: cell-based; details: RH7777, 96 h
How it was run: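 Prostate lines in RPMI1640/10% FBS; RH7777 in DMEM/10% FBS. Cells TCA-fixed, stained with 0.4% SRB, absorbance read at 540 nm. IC50 from nonlinear regression of % survival against concentration.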

[18] = system: 786-0; assay: Growth inhibition of human 786-0 cells; assay type: functional
[19] = system: NCI-H322M; assay: Growth inhibition of human NCI-H322M cells; assay type: functional
[20] = system: SW-620; assay: Growth inhibition of human SW620 cells; assay type: functional
[21] = system: SK-MEL-28; assay: Growth inhibition of human SK-MEL-28 cells; assay type: functional
[22] = system: UACC-257; assay: Growth inhibition of human UACC257 cells; assay type: functional
[23] = system: ACHN; assay: Growth inhibition of human ACHN cells; assay type: functional
[24] = system: NCI/ADR-RES; assay: Growth inhibition of human NCI/ADR-RES cells; assay type: functional
[25] = system: UO-31; assay: Growth inhibition of human UO31 cells; assay type: functional
[26] = system: SF-268; assay: Growth inhibition of human SF268 cells; assay type: functional
[27] = system: SR; assay: Growth inhibition of human SR cells; assay type: functional
[28] = system: HT-29; assay: Growth inhibition of human HT-29 cells; assay type: functional
[29] = system: PC-3; assay: Growth inhibition of human PC3 cells; assay type: functional
[30] = system: HCT-116; assay: Growth inhibition of human HCT116 cells; assay type: functional
[31] = system: HCT-15; assay: Growth inhibition of human HCT15 cells; assay type: functional
[32] = Growth inhibition of human […] cells; assay type: functional
[33] = system: U-251; assay: Growth inhibition of human U251 cells; assay type: functional
[34] = system: HL-60(TB); assay: Growth inhibition of human HL-60(TB) cells; assay type: functional
[35] = system: NCI-H460; assay: Growth inhibition of human NCI-H460 cells; assay type: functional
[36] = system: CCRF-CEM; assay: Growth inhibition of human CCRF-CEM cells; assay type: functional
[37] = system: OVCAR-5; assay: Growth inhibition of human OVCAR5 cells; assay type: functional
[38] = system: HCC 2998; assay: Growth inhibition of human HCC2998 cells; assay type: functional
[39] = system: UACC-62; assay: Growth inhibition of human UACC62 cells; assay type: functional
[40] = system: RXF 393; assay: Growth inhibition of human RXF393 cells; assay type: functional
[41] = system: BT-549; assay: Growth inhibition of human BT549 cells; assay type: functional
[42] = system: EKVX; assay: Growth inhibition of human EKVX cells; assay type: functional
[43] = read-out: LC50 (the source's name)

CCCCCCCCCCCCCCCCCCNC(=O)[C@@H]1CSC(c2ccccc2)N1 (mixture of isomers)
GI50 [1]: 1.44 µM
TGI [1]: 2.75 µM
CC50 [1, 43]: 5.24 µM
GI50 [2]: 1.77 µM
TGI [2]: 3.15 µM
CC50 [2, 43]: 5.61 µM
pIC50 [3]: 5.36
GI50 [4]: 2.01 µM
TGI [4]: 4.12 µM
CC50 [4, 43]: 8.45 µM
pIC50 [5]: 4.53
GI50 [6]: 2.73 µM
TGI [6]: 5.3 µM
CC50 [6, 43]: 11.5 µM
GI50 [7]: 3.78 µM
TGI [7]: 15.7 µM
CC50 [7, 43]: 39.6 µM
GI50 [8]: 7.46 µM
TGI [8]: 29.2 µM
CC50 [8, 43]: > 100 µM
pIC50 [9]: 4.81
GI50 [10]: 2.03 µM
TGI [10]: 3.66 µM
CC50 [10, 43]: 6.6 µM
GI50 [11]: 0.86 µM
TGI [11]: 2.43 µM
CC50 [11, 43]: 6.51 µM
GI50 [12]: 3.52 µM
TGI [12]: 12.3 µM
CC50 [12, 43]: > 100 µM
GI50 [13]: 2.3 µM
TGI [13]: 5.47 µM
CC50 [13, 43]: 18.9 µM
GI50 [14]: 4.37 µM
TGI [14]: 15.9 µM
CC50 [14, 43]: 74.7 µM
GI50 [15]: 2.9 µM
TGI [15]: 5.65 µM
CC50 [15, 43]: 18.6 µM
GI50 [16]: 2.61 µM
TGI [16]: 5.41 µM
CC50 [16, 43]: 17.5 µM
pIC50 [17]: < 4.70
GI50 [18]: 1.78 µM
TGI [18]: 3.17 µM
CC50 [18, 43]: 5.63 µM
GI50 [19]: 2.28 µM
TGI [19]: 5.15 µM
CC50 [19, 43]: 15.4 µM
GI50 [20]: 1.18 µM
TGI [20]: 2.4 µM
CC50 [20, 43]: 4.9 µM
GI50 [21]: 1.49 µM
TGI [21]: 2.81 µM
CC50 [21, 43]: 5.3 µM
GI50 [22]: 2.13 µM
TGI [22]: 4.23 µM
CC50 [22, 43]: 8.4 µM
GI50 [23]: 2.12 µM
TGI [23]: 4.9 µM
CC50 [23, 43]: 13.5 µM
GI50 [24]: 2.02 µM
TGI [24]: 3.85 µM
CC50 [24, 43]: 7.37 µM
GI50 [25]: 2.31 µM
TGI [25]: 5.38 µM
CC50 [25, 43]: 16.3 µM
GI50 [26]: 1.2 µM
TGI [26]: 2.57 µM
CC50 [26, 43]: 5.53 µM
GI50 [27]: 0.49 µM
TGI [27]: 1.79 µM
CC50 [27, 43]: 6.79 µM
GI50 [28]: 1.75 µM
TGI [28]: 3.41 µM
CC50 [28, 43]: 6.67 µM
GI50 [29]: 2.97 µM
TGI [29]: 10.7 µM
CC50 [29, 43]: 32.8 µM
GI50 [30]: 1.31 µM
TGI [30]: 2.58 µM
CC50 [30, 43]: 5.08 µM
GI50 [31]: 10.9 µM
TGI [31]: 22.7 µM
CC50 [31, 43]: 47.7 µM
GI50 [32]: 2.12 µM
TGI [32]: 4.63 µM
CC50 [32, 43]: 11.7 µM
GI50 [33]: 1.8 µM
TGI [33]: 3.19 µM
CC50 [33, 43]: 5.65 µM
GI50 [34]: 2.03 µM
TGI [34]: 3.8 µM
CC50 [34, 43]: 7.11 µM
GI50 [35]: 1.41 µM
TGI [35]: 2.98 µM
CC50 [35, 43]: 6.31 µM
GI50 [36]: 0.56 µM
TGI [36]: 2.1 µM
CC50 [36, 43]: 6.5 µM
GI50 [37]: 1.91 µM
TGI [37]: 3.32 µM
CC50 [37, 43]: 5.76 µM
GI50 [38]: 0.54 µM
TGI [38]: 1.8 µM
CC50 [38, 43]: 4.24 µM
GI50 [39]: 2.14 µM
TGI [39]: 3.78 µM
CC50 [39, 43]: 6.68 µM
GI50 [40]: 1.55 µM
TGI [40]: 3.01 µM
CC50 [40, 43]: 5.85 µM
GI50 [41]: 0.84 µM
TGI [41]: 2.06 µM
CC50 [41, 43]: 4.54 µM
GI50 [42]: 2.12 µM
TGI [42]: 4.72 µM
CC50 [42, 43]: 12.3 µM
